# Compounds with a hit are over-represented: about 4.9% of the library has one in this group of screens.
# NF-kB expr up = NF-kB expression increase, human neuronal cells; NF-kB reporter expression; stronger effect = higher value; fold change at 12.5 µM; hit rate 1.6% among 190,000; AID 1239; in the data active = fold change above about 3.3
# STAT3 act = activators of IL-6 induced STAT3 signaling; activation (% of control), % at 5.6 µM; U3A cells, IL-6 STAT3-luciferase reporter, luminescence; 100% = signal with IL-6 EC80 alone; AID 871; hit rate 0.91% among 190,000;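 active = activation above the screen-wide mean of compound activation plus 3 SD, cut at about 130% in these data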
#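 Material: human STAT1-deficient U3A cells with stable STAT3-luciferase reporter / Probe or stimulus: IL-6 stimulus at 33 ng/mL final / Schedule: 1 h compound pre-exposure, 6 h IL-6 stimulation, 37 °C / Technique: luminescence / Read-out basis: percent of IL-6-only median luminescence / Control set: IL-6-only high control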
# APP 5'UTR act = APP 5'UTR luciferase reporter activation; SH-SY5Y APP 5'UTR luciferase reporter, luminescence; zero percent = DMSO vehicle wells; activation, % at 2 µM; hit rate 1% among 190,000; AID 1276;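 active = activation above a set limit, based on mean plus 3 SD of controls, cut at about 140% in these data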
# STAT3 blocker = reduces IL-6 driven STAT3 reporter signal; U3A cells, IL-6 STAT3-luciferase reporter, luminescence; host cell line lacks STAT1; inhibition, % at 5.5 µM; hit rate 0.89% among 190,000; AID 862;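 active = inhibition above the mean inhibition across all screened compounds plus 3 SD, cut at about 44% in these data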
# STAT1 activator = activators of IFN-gamma induced STAT1 signaling; NIH 3T3 STAT1-luciferase reporter, luminescence; 100% = IFN-gamma alone, no compound; activation (% of control), % at 5.5 µM; hit rate 2.6% among 200,000;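 active = activation above the screen-wide mean activation plus 3 SD, cut at about 130% in these data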
# STAT1 inh = STAT1 signaling inhibition. NIH 3T3 STAT1-luciferase reporter, IFN-gamma, luminescence. inhibition, % at 5.5 µM. hit rate 0.35% among 200,000;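 active = inhibition above a set limit, the mean inhibition across all tested compounds plus 3 SD, cut at about 34% in these data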
# Hits are given with their value; n = inactive; x = no result shown.
SMILES,NF-kB expr up,STAT3 act,APP 5'UTR act,STAT3 blocker,STAT1 activator,STAT1 inh
O=C(CCSc1ccccc1)N1CCN(c2ccccc2)CC1,n,n,n,n,131,n
O=C(O)c1cccnc1Nc1ccc(Cl)cc1,n,n,n,n,142.7,n
Cc1ccccc1CSc1nnc(C)c(=O)n1N,n,n,n,n,n,n
Cc1ccc(NC(=O)c2ccc(OC(=S)N3CCOCC3)cc2)cc1,n,n,n,n,131,n
COc1ccccc1NC(=O)CCN1C(=O)c2ccccc2S1(=O)=O,n,n,n,n,n,n
CCNC(=S)NNC(=O)c1cccn(Cc2ccc(Cl)cc2Cl)c1=O,n,n,n,n,n,n
COC(=O)C(NC(=O)CSc1nc(N)cc(=O)[nH]1)c1ccccc1 (configuration not stated),n,n,n,n,n,n
CCOc1ccccc1NC(=O)C(=O)N/N=C/c1cc(Br)ccc1O,n,n,n,n,n,n
O=C(Oc1cccc(Oc2ccccc2)c1)N1CCOCC1,n,n,n,n,n,n
O=C(CSC1=NCCN1)Nc1ccccc1[N+](=O)[O-],n,n,n,n,n,n
COc1cccc(C(=O)/C=C/c2ccc(OCC#N)c(OC)c2)c1,n,n,n,n,n,n
CCC(C)NC(=O)c1cc(Sc2nnc(C)s2)nc2ccccc12 (configuration not stated),n,n,n,n,n,n
c1ccc(-c2ncc3c(ccc4ccccc43)n2)cc1,n,n,n,n,141,n
Cc1ccn2cc(CSc3ccccc3)nc2c1,6.3,n,171.9,n,130.8,n
O=C1NN(c2ccccc2)C(=O)/C1=C/c1coc2ccccc2c1=O,n,n,n,n,146.3,n
CS(=O)(=O)N1CCc2cc(NC(=O)c3ccc(Cl)cc3Cl)ccc21,n,n,n,n,129,n
Cc1ccc(/C=N/Nc2ccc3ccccc3n2)o1,n,n,182.9,89.7,n,73.0
CC(C)(C)OC(=O)N/N=C/c1cccc([N+](=O)[O-])c1,3.9,n,n,n,130,n
Cc1cc(C)c(C)c(OCC(=O)O/N=C(\N)c2ccccn2)c1,n,n,x,n,n,n
O=C(c1ccc(Cl)cc1)c1cnc(Nc2ccccc2Cl)s1,n,n,n,n,145.3,n
COC1=CCC2([N+](=O)[O-])CN(CCO)CC1([N+](=O)[O-])C2 (configuration not stated),n,n,n,n,n,n
C(=N\Nc1nc2ccccc2s1)/c1ccco1,5.51,n,202.6,n,143.5,n
CCCCc1ccc(Nc2ncccc2C#N)cc1,n,n,n,n,138,n
Cn1cccc1/C=C1\CCc2ccccc2C1=O,5.87,n,166.6,89.2,n,57.6
CC(=O)c1c(C)[nH]c(C(=O)Nc2nc(C)cs2)c1C,n,n,n,85,n,70
SMILES,NF-kB expr up,STAT3 act,APP 5'UTR act,STAT3 blocker,STAT1 activator,STAT1 inh
Cc1ccc(-c2nnc(-c3ccccc3)o2)cc1Br,x,n,n,n,n,n
CN1c2ccccc2C(=O)NC1c1ccc(Cl)cc1 (configuration not stated),n,n,n,n,n,n
Cn1c(NC(=O)CCC2CCCCC2)cc(=O)n(C)c1=O,3.8,n,n,n,147.8,n
CCC(C)(C)C1CCC(=NNC(=S)Nc2cccnc2)CC1 (configuration not stated),n,n,n,n,n,n
Cn1cccc1/C=C1\Cc2ccccc2C1=O,7.17,n,183.5,n,140.3,n
COc1ccc(OCC(=O)N2CCc3c([nH]c4ccccc34)C2c2ccccn2)cc1 (configuration not stated),n,n,n,n,n,n
CCCCOC(=O)Nc1ccc(N2CCOCC2)cc1,n,n,n,n,n,n
CN(C)c1ccc(/C=N/NC(=O)c2nonc2N)cc1[N+](=O)[O-],n,n,n,n,133.3,n
CCOC(=O)c1cnn(-c2ccccn2)c1N,n,n,n,n,n,n
O=C(Nc1cccc2ccccc12)c1ccc(OC(=S)N2CCOCC2)cc1,n,n,n,n,n,n
O=C(Nc1ccc(CN2CCOCC2)cc1)c1ccccc1F,n,n,n,n,n,n
CN1/C(=C/C(=O)c2cccs2)Sc2ccccc21,5.26,162.9,n,n,140.3,n
COc1cc(C=O)ccc1OCCCOc1ccccc1[N+](=O)[O-],n,n,n,n,130.1,n
C=CCN(C(=O)CNC(=O)c1cccs1)C(C(=O)NC(C)(C)C)c1ccccc1 (configuration not stated),n,n,n,n,n,n
N=C1N(/N=C/c2ccccc2)C(=Nc2ccccc2)C(=S)N1c1ccccc1,n,n,n,n,132,n
